This passage reports MIC, CC50 and Ratio results from ChEMBL document CHEMBL1817648, “Synthesis and in vitro antibacterial activity of a series of novel gatifloxacin derivatives” (Eur J Med Chem, 2011).

For series [1], the system named is Escherichia coli. Nature of the series: Antibacterial activity against Escherichia coli ATCC 25922 after 18 to 24 hrs by NCCLS M100-S11 two fold serial dilution method. It is filed as functional. The following applies: ATCC25922.
Series [2] has as its system Pseudomonas aeruginosa. Nature of the series: Antibacterial activity against Pseudomonas aeruginosa ATCC 27853 after 18 to 24 hrs by NCCLS M100-S11 two fold serial dilution method. The series is classed as functional.
Series [3] can be described thus: Cytotoxicity against african green monkey Vero cells after 72 hrs by MTT assay. The series is classed as cell-based. Conditions: chlorocebus sabaeus. A digest of the protocol: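 Vero cells were kept in Minimum Essential Medium with Earle's salts plus 10% fetal bovine serum at 37 °C under 5% CO₂. Cells were seeded at 1 × 10⁴ per well and allowed to recover 24 h. Medium was then replaced with assay medium containing compound or no drug, and cells were exposed for 72 h. CC₅₀ is the 50% cellular cytotoxic concentration.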

Series [4] deals with Pseudomonas aeruginosa. Nature of the series: Antibacterial activity against Pseudomonas aeruginosa 09-32 after 18 to 24 hrs by NCCLS M100-S11 two fold serial dilution method. The series is classed as functional.
For series [5], the system named is Enterococcus faecium. Nature of the series: Antibacterial activity against Enterococcus faecium 08-2 after 18 to 24 hrs by NCCLS M100-S11 two fold serial dilution method. It is filed as functional.
For series [6], the system named is Pseudomonas aeruginosa. Nature of the series: Antibacterial activity against Pseudomonas aeruginosa 09-33 after 18 to 24 hrs by NCCLS M100-S11 two fold serial dilution method. The series is classed as functional.
For series [7], the system named is Staphylococcus epidermidis. Nature of the series: Antibacterial activity against methicillin-sensitive Staphylococcus epidermidis 09-6 after 18 to 24 hrs by NCCLS M100-S11 two fold serial dilution method. It is filed as functional. A digest of the protocol: (§1)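 Two-fold serial dilution in agar medium. MIC read as the lowest concentration giving complete inhibition of bacterial growth after incubation at 35 °C for 18–24 h.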

Series [8] relates to Pseudomonas aeruginosa. Nature of the series: Ratio of levofloxacin MIC to compound MIC for Pseudomonas aeruginosa 09-32. It is filed as functional.
The test system of series [9] is Staphylococcus aureus. Nature of the series: Antibacterial activity against Staphylococcus aureus ATCC 25923 after 18 to 24 hrs by NCCLS M100-S11 two fold serial dilution method. The following applies: ATCC25923. It is filed as functional.
Series [10] deals with Pseudomonas aeruginosa. Nature of the series: Ratio of levofloxacin MIC to compound MIC for Pseudomonas aeruginosa ATCC 27853. It is filed as functional.
The subject of series [11] is Escherichia coli. Nature of the series: Antibacterial activity against Escherichia coli 08-22 after 18 to 24 hrs by NCCLS M100-S11 two fold serial dilution method. The series is classed as functional.
The subject of series [12] is Enterococcus faecium. Nature of the series: Antibacterial activity against Enterococcus faecium 08-7 after 18 to 24 hrs by NCCLS M100-S11 two fold serial dilution method. It is filed as functional.
The subject of series [13] is Escherichia coli. Nature of the series: Antibacterial activity against Escherichia coli 08-21 after 18 to 24 hrs by NCCLS M100-S11 two fold serial dilution method. It is filed as functional.
Series [14] concerns Enterococcus faecalis. Nature of the series: Antibacterial activity against Enterococcus faecalis 08-10 after 18 to 24 hrs by NCCLS M100-S11 two fold serial dilution method. The series is classed as functional.
Series [15] deals with Klebsiella pneumoniae. Nature of the series: Antibacterial activity against Klebsiella pneumoniae 09-22 after 18 to 24 hrs by NCCLS M100-S11 two fold serial dilution method. The series is classed as functional.
Series [16] relates to Staphylococcus epidermidis. Nature of the series: Antibacterial activity against methicillin-resistant Staphylococcus epidermidis 09-4 after 18 to 24 hrs by NCCLS M100-S11 two fold serial dilution method. It is filed as functional. A digest of the protocol:
as §1

The test system of series [17] is Streptococcus pneumoniae. Nature of the series: Antibacterial activity against Streptococcus pneumoniae 08-4 after 18 to 24 hrs by NCCLS M100-S11 two fold serial dilution method. It is filed as functional.
Series [18] concerns Streptococcus pneumoniae. Nature of the series: Antibacterial activity against Streptococcus pneumoniae 08-2 after 18 to 24 hrs by NCCLS M100-S11 two fold serial dilution method. The series is classed as functional.
The test system of series [19] is Klebsiella pneumoniae. Nature of the series: Antibacterial activity against Klebsiella pneumoniae 09-23 after 18 to 24 hrs by NCCLS M100-S11 two fold serial dilution method. It is filed as functional.
In series [20] the test system is Pseudomonas aeruginosa. Nature of the series: Antibacterial activity against Pseudomonas aeruginosa 09-34 after 18 to 24 hrs by NCCLS M100-S11 two fold serial dilution method. It is filed as functional.
Series [21] has as its system Pseudomonas aeruginosa. Nature of the series: Ratio of levofloxacin MIC to compound MIC for Pseudomonas aeruginosa 09-34. It is filed as functional.
Series [22] deals with Pseudomonas aeruginosa. Nature of the series: Ratio of levofloxacin MIC to compound MIC for Pseudomonas aeruginosa 09-33. The series is classed as functional.
The subject of series [23] is Staphylococcus aureus. Nature of the series: Antibacterial activity against methicillin-sensitive Staphylococcus aureus 08-1 after 18 to 24 hrs by NCCLS M100-S11 two fold serial dilution method. It is filed as functional.
The test system of series [24] is Staphylococcus aureus. Nature of the series: Antibacterial activity against methicillin-resistant Staphylococcus aureus 08-1 after 18 to 24 hrs by NCCLS M100-S11 two fold serial dilution method. It is filed as functional. In short, it runs like this:
as §1

Series [25] has as its system Enterococcus faecalis. Nature of the series: Antibacterial activity against Enterococcus faecalis 08-12 after 18 to 24 hrs by NCCLS M100-S11 two fold serial dilution method. It is filed as functional.
The subject of series [26] is Staphylococcus epidermidis. Nature of the series: Antibacterial activity against methicillin-sensitive Staphylococcus epidermidis 09-3 after 18 to 24 hrs by NCCLS M100-S11 two fold serial dilution method. It is filed as functional. In short, it runs like this:
as §1

Molecules are shown by their SMILES. In brackets after ≈: the same amount, converted by molar mass.

What is called MIC is the lowest concentration that inhibits growth of the organism. A word on the CC50: it is the concentration that lowers cell viability or growth by half.

With `COc1c(N2CCN(CC/C(C)=N/Nc3ccccc3)C(C)C2)c(F)cc2c(=O)c(C(=O)O)cn(C3CC3)c12` (stereo not drawn), the MIC against Escherichia coli [1] turned out to be 0.25 µg/mL (≈ 0.467 µM); with Pseudomonas aeruginosa [2] it was 0.5 µg/mL (≈ 0.933 µM); in the series on Pseudomonas aeruginosa [4] it was 0.5 µg/mL (≈ 0.933 µM); in the series on Enterococcus faecium [5] it was 0.5 µg/mL (≈ 0.933 µM); in the series with Pseudomonas aeruginosa [6] it was 0.5 µg/mL (≈ 0.933 µM); in series [7], 0.25 µg/mL (≈ 0.467 µM). Moreover, the MIC against Staphylococcus aureus [9] came out at 0.06 µg/mL (≈ 0.112 µM); in the series on Escherichia coli [11] it was 1 µg/mL (≈ 1.87 µM); in the series on Enterococcus faecium [12] it was 0.5 µg/mL (≈ 0.933 µM); against Escherichia coli [13] it was 1 µg/mL (≈ 1.87 µM); in the series with Enterococcus faecalis [14] it was 0.5 µg/mL (≈ 0.933 µM); with Klebsiella pneumoniae [15], 0.5 µg/mL (≈ 0.933 µM). For the same compound, the MIC turned out to be 0.06 µg/mL (≈ 0.112 µM) in series [16]; 0.25 µg/mL (≈ 0.467 µM) in the series with Streptococcus pneumoniae [17]; 0.5 µg/mL (≈ 0.933 µM) against Streptococcus pneumoniae [18]; 1 µg/mL (≈ 1.87 µM) in the series on Klebsiella pneumoniae [19]; 0.25 µg/mL (≈ 0.467 µM) in the series on Pseudomonas aeruginosa [20]; 0.125 µg/mL (≈ 0.233 µM) in the series on Staphylococcus aureus [23]. The MIC is 0.25 µg/mL (≈ 0.467 µM) against Staphylococcus aureus [24], 1 µg/mL (≈ 1.87 µM) in the series with Enterococcus faecalis [25] and 0.06 µg/mL (≈ 0.112 µM) in series [26]. Besides, the CC50 at 72 h in [3] is 62.5 µg/mL (≈ 117 µM). Moreover, the Ratio in the series with Pseudomonas aeruginosa [8], with Pseudomonas aeruginosa [10], in the series on Pseudomonas aeruginosa [21] and with Pseudomonas aeruginosa [22] was 2 throughout.

Turning to `COc1c(N2CCN(O)C(C)C2)c(F)cc2c(=O)c(C(=O)O)cn(C3CC3)c12` (stereo not drawn), the MIC in the series with Escherichia coli [1] came to 4 µg/mL (≈ 10.2 µM); with Pseudomonas aeruginosa [2] it was 4 µg/mL (≈ 10.2 µM); in the series on Pseudomonas aeruginosa [4] it was 2 µg/mL (≈ 5.11 µM); with Enterococcus faecium [5], 16 µg/mL (≈ 40.9 µM); in the series on Pseudomonas aeruginosa [6], 32 µg/mL (≈ 81.8 µM); in [7], 0.25 µg/mL (≈ 0.639 µM). In addition, the MIC with Staphylococcus aureus [9] was determined as 0.125 µg/mL (≈ 0.319 µM); with Escherichia coli [11] it was 16 µg/mL (≈ 40.9 µM); against Enterococcus faecium [12], 16 µg/mL (≈ 40.9 µM); in the series with Escherichia coli [13], 16 µg/mL (≈ 40.9 µM); against Enterococcus faecalis [14], 16 µg/mL (≈ 40.9 µM); against Klebsiella pneumoniae [15] it was 2 µg/mL (≈ 5.11 µM). For the same compound, the minimal inhibitory concentration (MIC) in series [16] worked out at 0.25 µg/mL (≈ 0.639 µM); against Streptococcus pneumoniae [17], 2 µg/mL (≈ 5.11 µM); against Streptococcus pneumoniae [18] it was 16 µg/mL (≈ 40.9 µM); against Klebsiella pneumoniae [19], 16 µg/mL (≈ 40.9 µM); against Pseudomonas aeruginosa [20] it was 4 µg/mL (≈ 10.2 µM); in the series on Staphylococcus aureus [23] it was 0.25 µg/mL (≈ 0.639 µM). The minimal inhibitory concentration (MIC) in the series with Staphylococcus aureus [24] came out at 0.25 µg/mL (≈ 0.639 µM); against Enterococcus faecalis [25], 16 µg/mL (≈ 40.9 µM); in [26], 0.25 µg/mL (≈ 0.639 µM). In series [3], this compound registered a CC50 at 72 h of 19.7 µg/mL (≈ 50.3 µM).
